In paper PMC4338372 (FEBS Open Bio, 2015):
Values belong to the molecule of their own block, whether it stands above or below them.

Key:
[1] = molecular target: SH3 domain of Hck (SH3Hck) (Homo sapiens, UniProt P08631); assay: Pull-down of 6His-ELMO1 constructs on immobilized GST-SH3Hck; type: binding; details: bacterially expressed 6His-ELMO1; 1 h at 4 °C; anti-polyHistidine western blot
In short: (§1)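 GST-tagged SH3 domains (Hck residues 77–141; human DOCK180 residues 9–69) and 6His-ELMO1 (wild type 1–727, 532–727 and 532–707) were made in E. coli BL21(DE3) (1 mM IPTG, LB, 3 h, 37 °C). ELMO1 was purified by Ni–NTA and gel filtration, GST fusions on glutathione resin. ELMO1 was incubated with resin-bound SH3 (1 mg/ml) for 1 h at 4 °C in pH 7.5 Hepes buffer. Beads were washed three times, eluted denaturing, and analysed by SDS–PAGE and anti-His immunoblot.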

[2] = system: SH3 domain of DOCK180 (SH3DOCK); assay: Pull-down of 6His-ELMO1 constructs on immobilized GST-SH3DOCK; type: binding, human; details: bacterially expressed 6His-ELMO1; 1 h at 4 °C; anti-polyHistidine western blot
In short: as §1

CLIP-SH3Hck = assay: FRET of SNAP-ELMO1 constructs and CLIP-SH3Hck in HEK293T cells by flow cytometry; type: cell-based; details: HEK293T co-transfected with CLIP-SH3Hck; control CLIP-SH3Hck alone
SH3Hck = assay: Solid-phase enzyme immunoassay; type: binding; details: preliminary solid-phase enzyme immunoassay; data not shown

Chain of SH3 domain of Hck (SH3Hck) (P08631 77-141): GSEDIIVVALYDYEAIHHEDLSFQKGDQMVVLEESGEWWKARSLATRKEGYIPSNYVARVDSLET

pull-down by immobilized GST-SH3Hck [1]: specifically pulled-down
dissociation rate of SH3Hck (SH3Hck): ten-micromolar range
B1: ELMO532–727: C-terminal domain of ELMO1 with the polyproline motif (protein)
chain: PILELKEKIQPEILELIKQQRLNRLVEGTCFRKLNARRRQDKFWYCRLSPNHKVLHYGDLEESPQGEVPHDSLQDKLPVADIKAVVTGKDCPHMKEKGALKQNKEVLELAFSILYDSNCQLNFIAPDKHEYCIWTDGLNALLGKDMMSDLTRNDLDTLLSMEIKLRLLDLENIQIPDAPPPIPKEPSNYDFVYDCN
modifications: left off: 6His (TEV cleavable), end not stated, kept
pull-down by immobilized GST-SH3DOCK [2]: efficiently pulled-down
median FRET intensity compared to control cells (CLIP-SH3Hck): significantly higher median FRET intensity compared to control cells

B2: ELMO532–707: C-terminal domain of ELMO1 without the polyproline motif (protein)
chain: PILELKEKIQPEILELIKQQRLNRLVEGTCFRKLNARRRQDKFWYCRLSPNHKVLHYGDLEESPQGEVPHDSLQDKLPVADIKAVVTGKDCPHMKEKGALKQNKEVLELAFSILYDSNCQLNFIAPDKHEYCIWTDGLNALLGKDMMSDLTRNDLDTLLSMEIKLRLLDLENIQIP
modifications: left off: 6His (TEV cleavable), end not stated, kept
pull-down by immobilized GST-SH3DOCK [2]: efficiently pulled-down

pull-down by immobilized GST-SH3Hck [1]: successfully pulled-down
B3: ELMO1–727: wild type (murine) ELMO1 protein (protein)
chain: MPPPSDIVKVAIEWPGAYPKLMEIDQKKPLSAIIKEVCDGWSLANHEYFALQHADSSNFYITEKNRNEIKNGTILRLTTSPAQNAQQLHERIQSSSMDAKLEALKDLASLSRDVTFAQEFINLDGISLLTQMVESGTERYQKLQKIMKPCFGDMLSFTLTAFVELMDHGIVSWDTFSVAFIKKIASFVNKSAIDISILQRSLAILESMVLNSHDLYQKVAQEITIGQLIPHLQGTDQEIQTYTIAVINALFLKAPDERRQEMANILAQKQLRYIILTHVIRAQRAINNEMAHQLYVLQVLTFNLLEDRMMTKMDPQDQAQRDIIFELRRIAFDAESEPNNSSGSMEKRKSMYTRDYKKLGFINHVNPAMDFTQTPPGMLALDNMLYFAKHHQDAYIRIVLENSSREDKHECPFGRSSIELTKMLCEILKVGELPSETCNDFHPMFFTHDRSFEEFFCICIQLLNKTWKEMRATSEDFNKVMQVVKEQVMRALTTKPSSLDQFKSKLQNLSYTEILKIRQSERMNQEDFQSRPILELKEKIQPEILELIKQQRLNRLVEGTCFRKLNARRRQDKFWYCRLSPNHKVLHYGDLEESPQGEVPHDSLQDKLPVADIKAVVTGKDCPHMKEKGALKQNKEVLELAFSILYDSNCQLNFIAPDKHEYCIWTDGLNALLGKDMMSDLTRNDLDTLLSMEIKLRLLDLENIQIPDAPPPIPKEPSNYDFVYDCN
modifications: left off: 6His (TEV cleavable), end not stated, kept
pull-down by immobilized GST-SH3DOCK [2]: successfully pulled-down
